The target in one assay is T1, DNA polymerase α (Pol-α) (Homo sapiens, UniProt P09884).
T1 sequence (P09884 1-1462): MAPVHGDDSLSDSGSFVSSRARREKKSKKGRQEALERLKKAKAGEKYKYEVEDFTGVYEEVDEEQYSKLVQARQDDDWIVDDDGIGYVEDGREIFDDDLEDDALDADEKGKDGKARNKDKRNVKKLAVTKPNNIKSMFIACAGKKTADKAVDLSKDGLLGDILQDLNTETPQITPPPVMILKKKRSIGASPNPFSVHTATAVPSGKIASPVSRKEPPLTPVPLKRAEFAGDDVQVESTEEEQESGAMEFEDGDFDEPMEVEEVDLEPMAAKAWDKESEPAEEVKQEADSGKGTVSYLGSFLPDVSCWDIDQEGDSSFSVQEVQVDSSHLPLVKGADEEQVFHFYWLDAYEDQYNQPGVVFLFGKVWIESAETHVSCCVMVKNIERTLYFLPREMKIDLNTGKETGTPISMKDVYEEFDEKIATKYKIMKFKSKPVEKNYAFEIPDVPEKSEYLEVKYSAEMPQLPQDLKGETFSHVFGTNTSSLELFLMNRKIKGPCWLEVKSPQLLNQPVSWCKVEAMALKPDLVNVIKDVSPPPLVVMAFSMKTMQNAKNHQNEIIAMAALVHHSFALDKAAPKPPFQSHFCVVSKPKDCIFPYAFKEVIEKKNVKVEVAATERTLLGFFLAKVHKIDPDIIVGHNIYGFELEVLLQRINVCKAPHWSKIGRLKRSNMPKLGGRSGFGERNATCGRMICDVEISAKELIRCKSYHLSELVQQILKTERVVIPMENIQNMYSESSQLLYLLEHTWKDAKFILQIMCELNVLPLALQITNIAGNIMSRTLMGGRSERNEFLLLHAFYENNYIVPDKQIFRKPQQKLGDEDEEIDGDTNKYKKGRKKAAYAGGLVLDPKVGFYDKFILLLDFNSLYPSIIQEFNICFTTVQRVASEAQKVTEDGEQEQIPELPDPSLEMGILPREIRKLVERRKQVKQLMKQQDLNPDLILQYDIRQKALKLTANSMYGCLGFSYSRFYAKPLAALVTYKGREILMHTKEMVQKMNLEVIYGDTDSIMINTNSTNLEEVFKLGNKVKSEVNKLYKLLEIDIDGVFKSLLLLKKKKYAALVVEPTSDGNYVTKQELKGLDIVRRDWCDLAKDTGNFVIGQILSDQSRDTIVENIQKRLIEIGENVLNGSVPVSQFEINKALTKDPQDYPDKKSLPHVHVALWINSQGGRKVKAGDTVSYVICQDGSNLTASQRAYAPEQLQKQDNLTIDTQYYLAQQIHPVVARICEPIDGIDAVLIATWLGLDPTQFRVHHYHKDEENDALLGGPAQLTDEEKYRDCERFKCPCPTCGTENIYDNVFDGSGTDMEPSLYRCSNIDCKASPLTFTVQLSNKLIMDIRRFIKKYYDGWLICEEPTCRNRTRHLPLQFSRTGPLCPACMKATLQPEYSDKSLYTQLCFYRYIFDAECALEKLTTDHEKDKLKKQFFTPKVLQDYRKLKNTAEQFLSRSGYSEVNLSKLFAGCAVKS
As to the kind of experiment: DNA polymerase inhibition assay, Pol-α. The class given is biochemical. The note with it: Pol-α; 1 h, 3H-dTTP incorporation.

The next assay addresses DNA polymerase β (Pol-β) (Homo sapiens, UniProt P06746). As to the kind of experiment: DNA polymerase inhibition assay, Pol-β. The class given is biochemical. The note with it: 1 h, 3H-dTTP incorporation. The method, boiled down:
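Reactions contained 25 μM each dATP/dCTP/dGTP, 25 nM TTP plus 1 μCi ³H-TTP, 160 nM template/primer, and serially diluted test nucleotide (0–200 μM). Incubation was 1 h at 37°C. DNA was TCA-precipitated, washed and counted; inhibition was taken from reduced incorporation. ddNTPs served as positive control.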

Assay [1] has as its system human mitochondrial Pol-γ. The note with it: absence of endogenous dNTPs; cited from earlier work.

Molecules are shown by their SMILES. Bounds are passed on as bounds.

One may read the IC50 as the concentration at which inhibition is half-maximal. Read a high IC50 as weaker potency in that assay. The term IC90 denotes the concentration needed for an effect of 90%. Consider `Nc1ncnc2c1ncn2[C@@H]1O[C@H](COP(=O)(O)OP(=O)(O)OP(=O)(O)O)[C@@H](O)[C@H]1F` [2′-F-ATP], for which the 50% inhibitory concentration (IC50) at DNA polymerase α (Pol-α) was more than 200 µM; against DNA polymerase β (Pol-β), 175 µM. Further, the 90% effect concentration (IC90) on DNA polymerase α (Pol-α) and on DNA polymerase β (Pol-β) was more than 200 µM each time.
Turning to `Nc1ccn([C@@H]2O[C@H](COP(=O)(O)OP(=O)(O)OP(=O)(O)O)[C@@H](O)[C@H]2F)c(=O)n1` [2′-F-CTP], the 50% inhibitory concentration (IC50) at DNA polymerase α (Pol-α) and at DNA polymerase β (Pol-β) was more than 200 µM each time. Further, the IC90 at DNA polymerase α (Pol-α) and against DNA polymerase β (Pol-β) was more than 200 µM throughout.
As to `Nc1nc2c(ncn2[C@@H]2O[C@H](COP(=O)(O)OP(=O)(O)OP(=O)(O)O)[C@@H](O)[C@H]2F)c(=O)[nH]1` [2′-F-GTP], the IC50 on DNA polymerase α (Pol-α) and on DNA polymerase β (Pol-β) was more than 200 µM in each case. In addition, the IC90 on DNA polymerase α (Pol-α) and against DNA polymerase β (Pol-β) was more than 200 µM each time. In addition, in assay [1], the “misincorporation frequency relative to the natural dTTP/dNTP” value was 16%.
As to `O=c1ccn([C@@H]2O[C@H](COP(=O)(O)OP(=O)(O)OP(=O)(O)O)[C@@H](O)[C@H]2F)c(=O)[nH]1` [2′-F-UTP], the IC50 on DNA polymerase α (Pol-α) was more than 200 µM; against DNA polymerase β (Pol-β), 91.6 µM. The 90% effect concentration (IC90) against DNA polymerase α (Pol-α) and against DNA polymerase β (Pol-β) was more than 200 µM each time. In assay [1], the “misincorporation frequency relative to the natural dTTP/dNTP” value was 0.5%.
In the case of `O=c1[nH]c(=O)n([C@@H]2O[C@H](COP(=O)(O)OP(=O)(O)OP(=O)(O)O)[C@@H](O)[C@@H]2F)cc1I` [FIAU-TP, fialuridine triphosphate, reference compound], at DNA polymerase α (Pol-α), the IC50 is 0.27 µM and the IC90 worked out at 13.7 µM. At DNA polymerase β (Pol-β), this compound registered an IC50 of 0.37 µM and an IC90 of 5.56 µM. For the same compound, in assay [1], the “misincorporation frequency relative to the natural dTTP/dNTP” value is on record as 125%.

Source of the values: publication PMC6468299 (Nucleic Acids Research, 2019).
